# The source made the active and inactive calls. The rule behind the calls is not given here.
# Experiments:
# [1] = Inhibition of Staphylococcus aureus sortase A deltaN59 mutant assessed as Dap(Dnp) hydrolysis by FRET assay
# [2] = Inhibition of Bacillus anthracis sortase A by FRET assay
# Summary of the method: (§1)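 B. anthracis SrtA (1.5–15 µM final) preincubated 1 h at 25 °C with compound (0.08–400 µM final, Me2SO) in 20 mM HEPES, 5 mM CaCl2, pH 7.5. Reaction started with 100 µM Abz-LPETG-Dap(Dnp) substrate. Fluorescence read at ex 335/em 420 nm. IC50 from fit of initial velocities, three independent data sets, Hill equation.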
# [3] = Inhibition of Staphylococcus aureus sortase A deltaN59 mutant assessed as Dap(Dnp) hydrolysis by FRET assay based enzyme kinetics assay; conditions: read-out: Ki(app)
# Staphylococcus aureus [4] = assay: Antimicrobial activity against Staphylococcus aureus Newman by microtiter broth dilution method; format: functional
# Summary of the method: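 S. aureus Newman overnight culture diluted to OD600 0.01, incubated at 37 °C, diluted to OD600 0.005; compound added at final 0.1–100 µM. OD600 followed during overnight growth at 37 °C in plate reader. Growth percentage relative to no-inhibitor cultures and to 10 µg/mL erythromycin. Triplicate.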
# Staphylococcus aureus [5] = test system: Staphylococcus aureus
# [6] = Inhibition of Bacillus anthracis sortase A by FRET-based enzyme kinetics assay; conditions: read-out: Ki(app); summary of the method: as §1
Structure (SMILES),IC50 [1] [µM],other results
CCOc1c(S)cnn(-c2cccc(Br)c2)c1=O,> 50,–
O=c1c(Cl)c(Cl)cnn1C1CCCCC1,> 50,IC50 [2]: 14 µM
CCOc1cnn(-c2cccc(F)c2)c(=O)c1Cl,> 50,–
CN1C(=O)/C(=C/c2cc([N+](=O)[O-])cc(Br)c2O)SC1=S,14,–
CCOc1c(Cl)cnn(-c2ccccc2)c1=O,> 50,–
CCOc1c(Cl)cnn(C2CCCCC2)c1=O,> 50,–
CCOc1c(Cl)cnn(-c2cc(Cl)cc(Cl)c2)c1=O,> 50,–
COc1c(Cl)cnn(-c2cccc(Br)c2)c1=O,> 50,–
CCOc1c(SSc2ccccn2)cnn(-c2ccccc2)c1=O,–,Ki [3]: 30 nM
CC1=NN(c2ccccc2)C(=S)/C1=C/Nc1ccc(I)cc1,42,–
CCOc1cnn(C2CCCCC2)c(=O)c1Cl,> 50,–
Cc1ccc(/C=C2\SC(=S)N(c3cccc(Cl)c3)C2=O)cc1[N+](=O)[O-],> 1000,–
COc1c(S)cnn(-c2cccc(Cl)c2)c1=O,4.5,MIC (Staphylococcus aureus [4]): > 1000 µM; Activity (Staphylococcus aureus [5]): 50%
CC1=NN(c2ccccc2)C(=S)/C1=C/Nc1cc([N+](=O)[O-])ccc1O,14,–
COc1c(O)cnn(-c2ccccc2)c1=O,> 50,IC50 [2]: > 50 µM
CC1=NN(c2ccccc2)C(=S)/C1=C/Nc1ccc([N+](=O)[O-])cc1Br,8.9,–
C=CCN1C(=O)/C(=C/c2ccc(-c3ccccc3)o2)SC1=S,199,IC50 [2]: 27 µM
O=c1c(Cl)c(Cl)cnn1-c1cccc(Br)c1,> 50,–
CCOc1cnn(-c2cccc(F)c2)c(=O)c1S,5.7,IC50 [2]: 0.9 µM
CC1=NN(c2ccccc2)C(=S)/C1=C/Nc1ccc([N+](=O)[O-])cc1[N+](=O)[O-],6.8,–
CC1=NOC(=O)/C1=N\c1ccc([N+](=O)[O-])cc1,17,–
O=c1c(Cl)c(Cl)cnn1-c1ccccc1,> 50,–

Structure (SMILES),IC50 [1] [µM],other results
CC1=NN(c2ccccc2)C(=O)/C1=C/Nc1ccc([N+](=O)[O-])cc1,56,Ki [3]: 300 nM
COc1c(Cl)cnn(-c2cccc(F)c2)c1=O,> 50,–
CCOc1cnn(-c2ccccc2)c(=O)c1S,4.4,–
CCOc1c(S)cnn(-c2ccc([N+](=O)[O-])cc2)c1=O,30,–
COc1cnn(-c2ccccc2)c(=O)c1S,9.3,–
CCOc1c(Cl)cnn(-c2cccc(C)c2)c1=O,> 50,–
CCOc1c(S)cnn(-c2cccc(F)c2)c1=O,5.5,–
CCOc1cnn(-c2ccc([N+](=O)[O-])cc2)c(=O)c1Cl,219,–
O=c1c(Cl)c(Cl)cnn1-c1ccc([N+](=O)[O-])cc1,> 50,–
CCCN1C(=O)/C(=C/c2ccc(-c3ccccc3)o2)SC1=S,186,–
O=C1/C(=C/c2cc([N+](=O)[O-])cc(Br)c2O)SC(=S)N1c1ccc([N+](=O)[O-])cc1,12,–
CCOc1c(Cl)cnn(-c2cccc(Br)c2)c1=O,> 50,–
O=C1/C(=C/c2cc([N+](=O)[O-])cc(Br)c2O)SC(=S)N1c1cccc(Cl)c1,17,–
CCOc1c(S)cnn(-c2cccc(C)c2)c1=O,3.3,–
O=C(/C=C/c1ccc([N+](=O)[O-])cc1)c1ccccc1,51,–
CCN1C(=O)/C(=C/c2ccc(-c3ccccc3[N+](=O)[O-])o2)SC1=S,104,–
CC1=NN(c2ccccc2)C(=S)/C1=C/Nc1c(Br)cc(Br)cc1Br,–,Activity (Staphylococcus aureus [4]): inactive; Ki [6]: 1700 nM
CC1=NN(c2ccc(Cl)cc2)C(=O)/C1=C/Nc1ccc([N+](=O)[O-])cc1C,45,–
CCOc1cnn(-c2ccccc2)c(=O)c1Cl,1,–
O=c1c(OCc2ccccc2)c(O)cnn1-c1ccccc1,> 50,IC50 [2]: > 50 µM
O=C1/C(=C/c2ccc(-c3ccccc3)o2)SC(=S)N1Cc1ccccc1,492,–
CC1=NN(c2ccccc2)C(=S)/C1=C/Nc1ccc([N+](=O)[O-])cc1O,9.6,–

Structure (SMILES),IC50 [1] [µM],other results
CC1=NN(c2ccccc2)C(=S)/C1=C/Nc1ccccc1O,22,–
CSc1cnn(-c2ccccc2)c(=O)c1Cl,> 50,–
CCOc1cnn(-c2cccc(Br)c2)c(=O)c1Cl,> 50,–
Cc1ccc(N2C(=O)/C(=C/c3cccc([N+](=O)[O-])c3)SC2=S)c(C)c1,119,–
Cc1cccc(N2C(=O)/C(=C/c3cc([N+](=O)[O-])cc(Br)c3O)SC2=S)c1,15,–
CCSc1c(O)cnn(-c2ccccc2)c1=O,> 50,IC50 [2]: > 50 µM
CCOc1cnn(-c2cc(Cl)cc(Cl)c2)c(=O)c1S,166,IC50 [2]: 5.2 µM
CCOc1c(S)cnn(-c2ccccc2)c1=O,–,Ki [3]: 200 nM
CC1=NN(c2ccccc2)C(=S)/C1=C/Nc1ccc(C)cc1C,68,–
CCOc1c(S)cnn(C2CCCCC2)c1=O,17.9,–
CC1=NN(c2ccc(Cl)cc2)C(=O)/C1=C/Nc1ccc([N+](=O)[O-])cc1,48,–
CCOc1c(SS)cnn(-c2ccccc2)c1=O,1.5,IC50 [2]: 1.2 µM
COc1c(Cl)cnn(C2CCCCC2)c1=O,> 50,–
CCOc1c(Cl)cnn(-c2ccc([N+](=O)[O-])cc2)c1=O,> 50,–
CCSc1c(S)cnn(-c2ccccc2)c1=O,–,Activity (Staphylococcus aureus [4]): inactive; Ki [6]: 300 nM; Ki [3]: 1400 nM
O=c1c(Cl)c(Cl)cnn1-c1cccc(F)c1,> 50,–
CC1=NN(c2ccccc2)C(=S)/C1=C/Nc1ccccn1,0.76,IC50 [2]: 1.4 µM; Activity (Staphylococcus aureus [4]): inactive
CC1=NN(c2ccccc2)C(=S)/C1=C/Nc1ccc([N+](=O)[O-])cc1,–,MIC (Staphylococcus aureus [4]): > 1000 µM; Activity (Staphylococcus aureus [5]): 58%
CCN1C(=O)/C(=C/c2ccc(-c3cccc(Cl)c3)o2)SC1=S,109,–
CSc1cnn(-c2ccccc2)c(=O)c1O,> 50,–
CC1=NN(c2ccccc2)C(=S)/C1=C/Nc1ccc(/N=N/c2ccccc2)cc1,9,Activity (Staphylococcus aureus [4]): inactive
O=c1c(Cl)c(Cl)cnn1-c1cc(Cl)cc(Cl)c1,61,–

Structure (SMILES),IC50 [1] [µM],other results
COc1c(Cl)cnn(-c2ccccc2)c1=O,> 50,–
CC1=NN(c2ccccc2)C(=S)/C1=C/Nc1ccc(Br)cc1,39,Activity (Staphylococcus aureus [4]): inactive
CC1=NN(c2ccc(C)cc2)C(=O)/C1=C/Nc1ccc([N+](=O)[O-])cc1,62,–
CCOc1c(Cl)cnn(-c2cccc(F)c2)c1=O,> 50,–
CN1C(=O)/C(=C/c2ccc(-c3ccccc3)o2)SC1=S,405,–
Cc1cccc(-n2ncc(Cl)c(Cl)c2=O)c1,> 50,–
CCOc1cnn(-c2cccc(C)c2)c(=O)c1Cl,> 50,–
CC1=NN(c2ccccc2)C(=S)/C1=C/Nc1ccccc1Cl,54,–
CCOc1cnn(-c2cccc(C)c2)c(=O)c1S,3.1,Activity (Staphylococcus aureus [4]): inactive
CCOc1c(S)cnn(-c2cc(Cl)cc(Cl)c2)c1=O,301,–
CC1=NN(c2ccccc2)C(=S)/C1=C/NC1CCCCC1,115,–
Cc1ccc(N2C(=O)/C(=C/c3cc(Br)c(O)c([N+](=O)[O-])c3)SC2=S)c(C)c1,35,–
COc1c(Cl)cnn(-c2cc(Cl)cc(Cl)c2)c1=O,> 50,–
Cc1ccc(N2C(=O)/C(=C/c3cc([N+](=O)[O-])cc(Br)c3O)SC2=S)c(C)c1,3.7,MIC (Staphylococcus aureus [4]): 10 µM; Activity (Staphylococcus aureus [5]): 84%
CCOc1c(SSC)cnn(-c2ccccc2)c1=O,–,Ki [3]: 400 nM
CC1=NN(c2ccccc2)C(=S)/C1=C/Nc1ccc(C)c(C)c1,52,–
CCn1ncc(SC)c(O)c1=O,> 50,–
COc1c(Cl)cnn(-c2cccc(C)c2)c1=O,> 50,–
CC(=O)c1ccc(/N=C2\C(=O)NN=C2C)cc1,26,–
